Key:
[1] = molecular target: T1, G-protein coupled receptor 55 (Homo sapiens, UniProt Q9Y2T6); experiment: Agonist activity at human GPR55 expressed in CHOK1 cells at 10 uM by pathHunter beta-arrestin assay relative to LPI; assay type: cell-based; details: CHO-K1
Method in brief: (§1)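 PathHunter eXpress GPR55 CHO-K1 β-arrestin kit run per the kit protocol, compounds screened at 10 μM. Luminescence read and expressed as percentage of the signal from bovine liver LPI at 1 μM. Mean with range of two experiments, each done in duplicate.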

[2] = molecular target: T1, G-protein coupled receptor 55; experiment: Agonist activity at human GPR55 expressed in HEK293 cells assessed as calcium signalling by fura 2-based digital epifluorescence microscopy; assay type: functional, cell-based
Method in brief: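 HEK293 cells stably expressing GPR55, grown on poly-L-lysine coated glass coverslips and serum-starved overnight. Compounds applied by bath perfusion in HEPES-buffered saline at 30-32 °C. Single-cell fura 2 ratiometric imaging (350/380 nm) every 5 s. Peak responses pooled from 24 cells (12 random cells from each of two experiments) per concentration; EC50 with 95% CI from concentration-response curves. ARA-LPI used as reference agonist.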

[3] = molecular target: Cannabinoid receptor 1 (Homo sapiens) (UniProt P21554); experiment: Agonist activity at CBR1 (unknown origin) assessed as [35S]GTPgammaS binding at 10 uM by […] assay relative to control; assay type: functional
Cannabinoid receptor 1 (Homo sapiens), sequence (P21554 whole entry): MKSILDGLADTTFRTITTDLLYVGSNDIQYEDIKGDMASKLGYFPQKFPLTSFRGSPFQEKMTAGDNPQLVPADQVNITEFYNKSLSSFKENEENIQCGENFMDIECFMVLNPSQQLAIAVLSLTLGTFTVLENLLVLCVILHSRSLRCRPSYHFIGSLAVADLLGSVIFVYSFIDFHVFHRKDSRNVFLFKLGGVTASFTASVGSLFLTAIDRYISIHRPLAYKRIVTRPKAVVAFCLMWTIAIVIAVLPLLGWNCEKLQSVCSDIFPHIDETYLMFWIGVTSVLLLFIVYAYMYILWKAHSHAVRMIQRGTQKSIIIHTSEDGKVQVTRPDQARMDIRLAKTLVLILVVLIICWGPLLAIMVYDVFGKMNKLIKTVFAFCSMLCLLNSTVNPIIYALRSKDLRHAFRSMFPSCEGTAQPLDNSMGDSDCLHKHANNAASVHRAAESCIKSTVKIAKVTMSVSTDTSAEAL

[4] = molecular target: Cannabinoid receptor 2 (Homo sapiens) (UniProt P34972); experiment: Antagonist activity at human CBR2 assessed as [35S]GTPgammaS binding at 10 uM by […] assay relative to control; assay type: functional; set-up: scale not given: the % may be the effect or the level left
Cannabinoid receptor 2 (Homo sapiens), sequence (P34972 whole entry): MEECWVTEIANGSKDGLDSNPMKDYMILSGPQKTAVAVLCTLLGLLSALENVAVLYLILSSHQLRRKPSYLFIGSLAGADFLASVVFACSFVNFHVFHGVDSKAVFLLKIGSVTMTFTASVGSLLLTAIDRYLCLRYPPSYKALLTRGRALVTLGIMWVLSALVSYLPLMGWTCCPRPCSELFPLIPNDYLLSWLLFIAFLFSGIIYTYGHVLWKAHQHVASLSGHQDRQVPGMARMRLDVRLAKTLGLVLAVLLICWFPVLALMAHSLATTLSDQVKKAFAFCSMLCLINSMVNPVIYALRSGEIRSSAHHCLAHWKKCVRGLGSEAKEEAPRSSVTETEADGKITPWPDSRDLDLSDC

[5] = molecular target: Cannabinoid receptor 2 (Homo sapiens) (UniProt P34972); experiment: Agonist activity at CBR2 (unknown origin) assessed as [35S]GTPgammaS binding at 10 uM by […] assay relative to control; assay type: functional
[6] = molecular target: T2, Fatty-acid amide hydrolase 1 (Homo sapiens) (UniProt O00519); experiment: Inhibition of human FAAH expressed in African green monkey COS-7 cell membranes using [3H]-AEA as substrate assessed as residual activity at 10 uM preincubated for 10 mins followed by substrate addition measured after 10 mins by liquid scintillation counting analysis relative to control
T2 sequence (whole entry): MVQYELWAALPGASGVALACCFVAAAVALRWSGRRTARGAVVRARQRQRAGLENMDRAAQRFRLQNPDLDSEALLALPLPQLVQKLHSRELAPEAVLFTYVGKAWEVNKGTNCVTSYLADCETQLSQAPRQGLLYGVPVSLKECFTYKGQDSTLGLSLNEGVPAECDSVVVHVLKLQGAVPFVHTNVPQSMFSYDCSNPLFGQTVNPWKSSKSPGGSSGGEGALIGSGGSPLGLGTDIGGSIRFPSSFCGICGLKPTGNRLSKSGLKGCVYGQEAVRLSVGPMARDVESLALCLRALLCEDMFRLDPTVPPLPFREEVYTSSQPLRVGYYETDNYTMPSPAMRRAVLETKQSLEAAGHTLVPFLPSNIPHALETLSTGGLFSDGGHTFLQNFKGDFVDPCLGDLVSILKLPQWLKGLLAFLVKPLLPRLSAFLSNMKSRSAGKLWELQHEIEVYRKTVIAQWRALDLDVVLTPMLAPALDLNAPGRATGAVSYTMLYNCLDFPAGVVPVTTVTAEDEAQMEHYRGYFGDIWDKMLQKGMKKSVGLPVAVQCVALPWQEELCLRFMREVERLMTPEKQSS
Method in brief: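 Membranes of COS-7 cells overexpressing hFAAH, 1 μg protein per incubation. Substrate 20 μM AEA including 10 nM [3H]AEA (60 Ci/mmol). Compounds tested at 10 μM.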

[7] = molecular target: T3, Monoglyceride lipase (Homo sapiens) (UniProt Q99685); experiment: Inhibition of human MGL expressed in […] cells using 2AG as substrate assessed as residual activity at 10 uM preincubated for 10 mins followed by substrate addition measured after 10 mins by HPLC analysis; assay type: cell-based
T3 sequence (whole entry): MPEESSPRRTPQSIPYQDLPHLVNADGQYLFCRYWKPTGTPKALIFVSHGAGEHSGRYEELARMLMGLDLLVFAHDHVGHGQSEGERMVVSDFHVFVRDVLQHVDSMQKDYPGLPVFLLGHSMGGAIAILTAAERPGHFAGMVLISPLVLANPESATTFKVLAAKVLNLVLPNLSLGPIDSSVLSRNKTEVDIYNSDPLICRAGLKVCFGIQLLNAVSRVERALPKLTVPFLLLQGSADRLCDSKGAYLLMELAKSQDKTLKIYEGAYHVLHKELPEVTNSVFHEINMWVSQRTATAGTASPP
Method in brief: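 Lysates of HEK cells overexpressing hMGL, 2.5 μg protein per incubation, substrate at 50 μM. Compounds tested at 10 μM.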

[8] = molecular target: T4, Lysophosphatidylserine lipase ABHD12 (Homo sapiens) (UniProt Q8N2K0); experiment: Inhibition of human ABHD12 expressed in […] cells using 2-AG as substrate assessed as glycerol liberation at 10 uM preincubated for 30 mins followed by 2-AG addition measured for 90 mins by fluorescent glycerol assay relative to control; assay type: cell-based; set-up: scale not given: the % may be the effect or the level left
T4 sequence (whole entry): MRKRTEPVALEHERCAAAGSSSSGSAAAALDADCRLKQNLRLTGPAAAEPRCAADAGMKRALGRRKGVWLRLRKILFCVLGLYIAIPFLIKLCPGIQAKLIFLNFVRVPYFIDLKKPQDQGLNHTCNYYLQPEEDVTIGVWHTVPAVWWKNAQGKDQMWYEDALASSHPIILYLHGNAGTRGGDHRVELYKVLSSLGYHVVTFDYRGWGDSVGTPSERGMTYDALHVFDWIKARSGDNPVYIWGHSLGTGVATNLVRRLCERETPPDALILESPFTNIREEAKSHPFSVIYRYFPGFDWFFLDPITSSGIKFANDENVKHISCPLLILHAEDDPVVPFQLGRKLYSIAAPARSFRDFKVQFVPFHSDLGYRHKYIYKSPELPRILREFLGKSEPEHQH
Method in brief: (§2)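 Lysates of HEK293 cells transiently overexpressing hABHD6 or hABHD12, 0.3 μg protein/well. Pretreated 30 min with DMSO or compound, then 2-AG added (12.5 μM final). Glycerol release coupled enzymatically to H2O2-dependent resorufin formation; fluorescence (ex 530/em 590 nm) followed kinetically for 90 min.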

[9] = molecular target: T5, Monoacylglycerol lipase ABHD6 (Homo sapiens) (UniProt Q9BV23); experiment: Inhibition of human ABHD6 expressed in […] cells using 2-AG as substrate assessed as glycerol liberation at 10 uM preincubated for 30 mins followed by 2-AG addition measured for 90 mins by fluorescent glycerol assay relative to control; assay type: cell-based; set-up: scale not given: the % may be the effect or the level left; method in brief: as §2
T5 sequence (whole entry): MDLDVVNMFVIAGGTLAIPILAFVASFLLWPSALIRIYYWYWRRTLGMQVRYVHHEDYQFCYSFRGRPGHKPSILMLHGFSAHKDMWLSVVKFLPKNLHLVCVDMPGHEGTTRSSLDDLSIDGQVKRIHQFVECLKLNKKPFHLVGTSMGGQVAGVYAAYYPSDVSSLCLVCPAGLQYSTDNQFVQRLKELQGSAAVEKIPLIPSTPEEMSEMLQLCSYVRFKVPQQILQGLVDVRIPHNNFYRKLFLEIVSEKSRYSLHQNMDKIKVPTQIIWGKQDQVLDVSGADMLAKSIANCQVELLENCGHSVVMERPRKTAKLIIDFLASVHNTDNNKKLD

[10] = molecular target: T5, Monoacylglycerol lipase ABHD6 (Homo sapiens); experiment: Inhibition of human ABHD6 expressed in […] cells using 2-AG as substrate assessed as glycerol liberation at 1 uM preincubated for 30 mins followed by 2-AG addition measured for 90 mins by fluorescent glycerol assay relative to control; assay type: cell-based; set-up: scale not given: the % may be the effect or the level left; method in brief: as §2
[11] = molecular target: T1, G-protein coupled receptor 55; experiment: Agonist activity at human GPR55 expressed in CHOK1 cells at 10 uM by pathHunter beta-arrestin assay relative to control; assay type: cell-based; details: CHO-K1; method in brief: as §1
[12] = molecular target: Cannabinoid receptor 1 (Homo sapiens) (UniProt P21554); experiment: Antagonist activity at human CBR1 assessed as [35S]GTPgammaS binding at 10 uM by radiometric assay relative to control; set-up: scale not given: the % may be the effect or the level left

T1 sequence (Q9Y2T6 whole entry): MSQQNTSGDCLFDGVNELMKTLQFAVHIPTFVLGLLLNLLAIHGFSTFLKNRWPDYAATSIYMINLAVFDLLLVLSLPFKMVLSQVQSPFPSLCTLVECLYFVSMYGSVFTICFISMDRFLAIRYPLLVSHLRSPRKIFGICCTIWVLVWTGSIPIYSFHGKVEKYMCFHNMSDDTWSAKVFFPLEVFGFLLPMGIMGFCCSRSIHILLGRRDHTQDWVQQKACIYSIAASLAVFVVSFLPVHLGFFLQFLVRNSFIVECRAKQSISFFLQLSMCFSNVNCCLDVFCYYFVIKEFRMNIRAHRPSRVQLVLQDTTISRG

| SMILES | Activity [1] [%] | EC50 [2] [nM] | Activity [3] [%] | Activity [4] [%] | Activity [5] [%] | Activity [6] [%] | Activity [7] [%] | Activity [8] [%] | Activity [9] [%] | Activity [10] [%] | Activity [11] [%] | Activity [12] [%] |
| --- | --- | --- | --- | --- | --- | --- | --- | --- | --- | --- | --- | --- |
| CCCNS(=O)(=O)c1ccc(NC(=S)NC(=O)c2ccc(-c3ccccc3)cc2)cc1 | 172 | 176 | 128 | 85 | 85 | 96 | 103 | 77 | 67 | 103 | 252 | 91 |
| CCCCc1ccc(NS(=O)(=O)c2ccc(NC(=S)NC(=O)c3ccc(-c4ccccc4)cc3)cc2)cc1 | 91 |  | 96 | 100 | 90 | 95 | 104 | 83 | 97 |  | 134 | 78 |
| COc1ccc(C(=O)NC(=S)Nc2ccc(S(=O)(=O)NC(C)C)cc2)cc1 | 62 |  | 93 | 92 | 90 | 103 | 93 | 78 | 66 | 102 | 91 | 95 |
| CCCCC/C=C\C/C=C\C/C=C\C/C=C\CCCC(=O)OC[C@@H](O)COP(=O)(O)O[C@@H]1[C@@H](O)[C@H](O)[C@@H](O)[C@H](O)[C@@H]1O |  | 20.2 |  |  |  |  |  |  |  |  |  |  |
| O=C(NC(=S)Nc1ccc(S(=O)(=O)NCc2ccccc2)cc1)c1ccc(-c2ccccc2)cc1 | 197 | 5.6 | 97 | 83 | 93 | 106 | 97 | 86 | 86 |  | 291 | 94 |
| CC(=O)NS(=O)(=O)c1ccc(NC(=S)NC(=O)c2cccc3ccccc23)cc1 | 66 |  | 96 | 97 | 94 | 107 | 98 | 82 | 88 |  | 99 | 101 |
| CN1CCN(S(=O)(=O)c2ccc(NC(=S)NC(=O)c3ccc(-c4ccccc4)cc3)cc2)CC1 | 148 | 218 | 101 | 95 | 101 | 101 | 97 | 81 | 76 |  | 218 | 91 |
| O=C(NC(=S)Nc1ccc(S(=O)(=O)Nc2ccc(Cl)cc2)cc1)c1ccc(-c2ccccc2)cc1 | 158 |  | 93 | 101 | 94 | 89 | 105 | 82 | 93 |  | 231 | 84 |
| NS(=O)(=O)c1ccc(NC(=S)NC(=O)c2ccc(-c3ccccc3)cc2)cc1 |  |  | 147 | 89 | 95 | 34 | 94 | 84 | 85 |  | 150 | 119 |
| Cc1ccc(C(=O)NC(=S)Nc2ccc(S(=O)(=O)NC(C)C)cc2)c(Br)c1 | 70 |  | 103 | 100 | 88 | 97 | 89 | 74 | 59 | 106 | 105 | 88 |
| CN(C)S(=O)(=O)c1ccc(NC(=S)NC(=O)c2ccc(-c3ccccc3)cc2)cc1 | 101 | 55.7 | 105 | 96 | 90 | 54 | 93 | 74 | 79 |  | 148 | 96 |
| CC(=O)NS(=O)(=O)c1ccc(NC(=S)NC(=O)c2ccc(C(C)C)cc2)cc1 | 67 |  | 100 | 92 | 96 | 103 | 99 | 88 | 81 |  | 99 | 98 |
| O=C(NC(=S)Nc1ccc(S(=O)(=O)Nc2ccccc2)cc1)c1ccc(-c2ccccc2)cc1 | 178 | 6.2 | 100 | 96 | 90 | 103 | 104 | 78 | 78 |  | 263 | 95 |
| C=CCN(CC=C)S(=O)(=O)c1ccc(NC(=S)NC(=O)c2ccc(-c3ccccc3)cc2)cc1 |  |  | 95 | 105 | 100 | 92 | 96 | 72 | 74 |  | 176 | 80 |
